Experimental data: ChEMBL document CHEMBL1165950, “Design and synthesis of new potent anticancer pyrazoles with high FLT3 kinase inhibitory selectivity” (Bioorg Med Chem, 2010)

What was measured:
Type in all cases: functional
KM12 [1] = assay: Cytotoxicity against human KM12 cells assessed as cell growth at 10 uM after 48 hrs by sulforhodamine B assay; conditions: KM12, 48 h, read-out: Activity
SW-620 = assay: Cytotoxicity against human SW620 cells assessed as cell growth at 0.001 uM after 48 hrs by sulforhodamine B assay; conditions: SW-620, 48 h, read-out: Activity
OVCAR-4 = assay: Cytotoxicity against human OVCAR4 cells assessed as cell growth at 10 uM; conditions: read-out: Activity
Procedure, shortened: (§1)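 NCI-60 screen: cells grown in RPMI 1640 with 5% FBS and 2 mM L-glutamine, plated at 5000–40,000 cells/well according to doubling time, and preincubated 24 h at 37 °C, 5% CO2. The single 10 µM dose (DMSO stock) was added, then incubated 48 h. Cells were TCA-fixed and stained with 0.4% SRB, read at 515 nm, and growth % calculated against time-zero and control plates.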

UACC-62 [2] = assay: Cytotoxicity against human UACC62 cells assessed as cell growth at 1 uM after 48 hrs by sulforhodamine B assay; conditions: UACC-62, 48 h, read-out: Activity
NCI-H23 [3] = assay: Growth inhibition of human NCI-H23 cells after 48 hrs by sulforhodamine B assay; conditions: NCI-H23, 48 h
Procedure, shortened: (§2)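 NCI 60-cell screen, five-dose mode. Cells grown in RPMI 1640 with 5% FBS and 2 mM L-glutamine and plated at 5000-40,000 cells/well according to doubling time. After 24 h preincubation, a Tz plate was TCA-fixed. Five concentrations (10-fold or 1/2 log dilutions) were applied for 48 h at 37 °C. SRB staining read at 515 nm. IC50 taken from [(Ti-Tz)/(C-Tz)]×100 = 50.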

HOP-62 = assay: Cytotoxicity against human HOP62 cells assessed as cell growth at 1 uM after 48 hrs by sulforhodamine B assay; conditions: HOP-62, 48 h, read-out: Activity
LOX IMVI [4] = assay: Cytotoxicity against human LOXIMVI cells assessed as cell growth at 10 uM; conditions: read-out: Activity; procedure, shortened: as §1
COLO 205 = assay: Cytotoxicity against human COLO205 cells assessed as cell growth at 10 uM after 48 hrs by sulforhodamine B assay; conditions: COLO 205, 48 h, read-out: Activity
CCRF-CEM = assay: Cytotoxicity against human CCRF-CEM cells assessed as cell growth at 0.01 uM after 48 hrs by sulforhodamine B assay; conditions: read-out: Activity
Procedure, shortened: (§3)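 NCI-60 five-dose screen. Cells were grown in RPMI 1640 with 5% FBS and 2 mM L-glutamine, plated at 5000–40,000 cells/well and preincubated for 24 h. Time-zero plates were TCA-fixed. DMSO-solubilized drug was added at five concentrations (10-fold or ½-log serial dilutions) for 48 h at 37 °C, 5% CO2. Cells were TCA-fixed, stained with 0.4% SRB and read at 515 nm. Percent growth used time-zero, control and test absorbances.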

MDA-MB-231 = assay: Growth inhibition of human MDA-MB-231 cells after 48 hrs by sulforhodamine B assay; conditions: MDA-MB-231, 48 h; procedure, shortened: as §2
A549 = assay: Cytotoxicity against human A549 cells assessed as cell growth at 100 nM after 48 hrs by sulforhodamine B assay; conditions: A549, 48 h, read-out: Activity; procedure, shortened: as §3
MOLT-4 = assay: Cytotoxicity against human MOLT4 cells assessed as cell growth at 10 uM after 48 hrs by sulforhodamine B assay; conditions: MOLT-4, 48 h, read-out: Activity
T47D = assay: Cytotoxicity against human T47D cells assessed as cell growth at 10 uM after 48 hrs by sulforhodamine B assay; conditions: read-out: Activity
UACC-257 = assay: Growth inhibition of human UACC257 cells after 48 hrs by sulforhodamine B assay; conditions: UACC-257, 48 h; procedure, shortened: as §2
LOX IMVI [5] = assay: Cytotoxicity against human LOXIMVI cells assessed as cell growth at 0.01 uM after 48 hrs by sulforhodamine B assay; conditions: read-out: Activity
U-251 = assay: Cytotoxicity against human U251 cells assessed as cell growth at 10 uM; conditions: read-out: Activity; procedure, shortened: as §1
UO-31 = assay: Cytotoxicity against human UO31 cells assessed as cell growth at 1 uM after 48 hrs by sulforhodamine B assay; conditions: UO-31, 48 h, read-out: Activity
A498 = assay: Cytotoxicity against human A498 cells assessed as cell growth at 10 uM; conditions: read-out: Activity
Procedure, shortened: (§4)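 Single-dose NCI-60 screen at 10 µM. Cells were grown in RPMI 1640 with 5% FBS and 2 mM L-glutamine, then treated for 48 h at 37 °C. Protein was measured by SRB staining with absorbance at 515 nm. Percentage growth was recorded, and inhibition percentage was calculated as 100 minus growth percentage.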

ACHN = assay: Cytotoxicity against human ACHN cells assessed as cell growth at 100 nM after 48 hrs by sulforhodamine B assay; conditions: read-out: Activity; procedure, shortened: as §3
NCI-H522 = assay: Cytotoxicity against human NCI-H522 cells assessed as cell growth at 10 uM after 48 hrs by sulforhodamine B assay; conditions: NCI-H522, 48 h, read-out: Activity
HT-29 [6] = assay: Cytotoxicity against human HT-29 cells assessed as cell growth at 10 uM; conditions: read-out: Activity; procedure, shortened: as §4
NCI-H23 [7] = assay: Cytotoxicity against human NCI-H23 cells assessed as cell growth at 0.01 uM after 48 hrs by sulforhodamine B assay; conditions: NCI-H23, 48 h, read-out: Activity
KM12 [8] = assay: Cytotoxicity against human KM12 cells assessed as cell growth at 100 nM after 48 hrs by sulforhodamine B assay; conditions: KM12, 48 h, read-out: Activity
SK-MEL-5 = assay: Growth inhibition of human SK-MEL-5 cells after 48 hrs by sulforhodamine B assay; conditions: SK-MEL-5, 48 h; procedure, shortened: as §2
UACC-62 [9] = assay: Growth inhibition of human UACC62 cells after 48 hrs by sulforhodamine B assay; conditions: UACC-62, 48 h; procedure, shortened: as §2
HOP-92 = assay: Cytotoxicity against human HOP92 cells assessed as cell growth at 0.01 uM after 48 hrs by sulforhodamine B assay; conditions: HOP-92, 48 h, read-out: Activity
[10] = Cytotoxicity against human RPMI8266 cells assessed as cell growth at 0.01 uM after 48 hrs by sulforhodamine B assay; conditions: read-out: Activity
HT-29 [11] = assay: Cytotoxicity against human HT-29 cells assessed as cell growth at 0.001 uM after 48 hrs by sulforhodamine B assay; conditions: HT-29, 48 h, read-out: Activity
OVCAR-5 = assay: Cytotoxicity against human OVCAR5 cells assessed as cell growth at 1 uM after 48 hrs by sulforhodamine B assay; conditions: OVCAR-5, 48 h, read-out: Activity
K562 = assay: Cytotoxicity against human K562 cells assessed as cell growth at 0.01 uM after 48 hrs by sulforhodamine B assay; conditions: K562, 48 h, read-out: Activity
MDA-MB-468 = assay: Cytotoxicity against human MDA-MB-468 cells assessed as cell growth at 0.01 uM after 48 hrs by sulforhodamine B assay; conditions: MDA-MB-468, 48 h, read-out: Activity
[12] = read-out: LC50 (the source's name)

With COc1cc(C)cc(-c2nn(CC#N)cc2-c2ccnc(-c3ccc(N(C)C)cc3)c2)c1 as the molecule, how does the growth at 10 µM (KM12 [1]) read?
Its growth at 10 µM is -70%.

What about the growth at 0.001 µM (SW-620) of the same molecule?
The growth at 0.001 µM was 98%.

And the growth at 10 µM (OVCAR-4)?
Its growth at 10 µM is 17.1%.

And the growth at 1 µM (UACC-62 [2])?
Its growth at 1 µM is 12%.

What about the GI50 (NCI-H23 [3]) of the same molecule?
Its GI50 is 0.514 µM.

What about the TGI (NCI-H23 [3]) of the same molecule?
The TGI was greater than 100 µM.

What about the CC50 (NCI-H23 [3]; [12]) of the same molecule?
Its CC50 is greater than 100 µM.

And the growth at 1 µM (HOP-62)?
The growth at 1 µM was 5%.

And the growth at 10 µM (LOX IMVI [4])?
The growth at 10 µM was 5.2%.

And the growth at 10 µM (COLO 205)?
The growth at 10 µM was -61%.

What about the growth at 0.01 µM (CCRF-CEM) of the same molecule?
Its growth at 0.01 µM is 100%.

And the GI50 (MDA-MB-231)?
Its GI50 is 1.09 µM.

What about the LC50 (MDA-MB-231) of the same molecule?
Its LC50 is greater than 100 µM.

What about the growth at 0.1 µM (A549) of the same molecule?
Its growth at 0.1 µM is 36%.

What about the growth at 10 µM (MOLT-4) of the same molecule?
Its growth at 10 µM is 1%.

What about the growth at 10 µM (T47D) of the same molecule?
Its growth at 10 µM is -32%.

And the GI50 (UACC-257)?
Its GI50 is 0.448 µM.

And the TGI (UACC-257)?
Its TGI is greater than 100 µM.

What about the CC50 (UACC-257; [12]) of the same molecule?
Its CC50 is greater than 100 µM.

What about the growth at 0.01 µM (LOX IMVI [5]) of the same molecule?
Its growth at 0.01 µM is 105%.

What about the growth at 10 µM (U-251) of the same molecule?
The growth at 10 µM was -9.99%.

And the growth at 1 µM (UO-31)?
The growth at 1 µM was 18%.

And the growth at 10 µM (A498)?
The growth at 10 µM was 4.2%.

What about the growth at 0.1 µM (ACHN) of the same molecule?
Its growth at 0.1 µM is 29%.

And the growth at 10 µM (NCI-H522)?
Its growth at 10 µM is -64%.

What about the growth at 10 µM (HT-29 [6]) of the same molecule?
Its growth at 10 µM is -7.04%.

And the growth at 0.01 µM (NCI-H23 [7])?
The growth at 0.01 µM was 97%.

What about the growth at 0.1 µM (KM12 [8]) of the same molecule?
Its growth at 0.1 µM is 10%.

What about the GI50 (SK-MEL-5) of the same molecule?
The GI50 was 0.269 µM.

And the TGI (SK-MEL-5)?
The TGI was 0.672 µM.

And the CC50 (SK-MEL-5; [12])?
The CC50 was 24 µM.

What about the GI50 (UACC-62 [9]) of the same molecule?
The GI50 was 0.337 µM.

And the TGI (UACC-62 [9])?
The TGI was 40.7 µM.

What about the CC50 (UACC-62 [9]; [12]) of the same molecule?
The CC50 was greater than 100 µM.

And the growth at 0.01 µM (HOP-92)?
Its growth at 0.01 µM is 93%.

What about the growth at 0.01 µM [10] of the same molecule?
The growth at 0.01 µM was 110%.

And the growth at 0.001 µM (HT-29 [11])?
Its growth at 0.001 µM is 103%.

What about the growth at 1 µM (OVCAR-5) of the same molecule?
The growth at 1 µM was 31%.

What about the growth at 0.01 µM (K562) of the same molecule?
Its growth at 0.01 µM is 61%.

And the growth at 0.01 µM (MDA-MB-468)?
Its growth at 0.01 µM is 74%.
